Experimental data: paper PMC6607903 (Clinical cancer research : an official journal of the …, 2015)

Legend:
[1] = format: in vivo
[2] = Plasma pharmacokinetics of CUDC-101 and metabolite in patients; format: in vivo, human; conditions: for AUC(0-t) / Cmax / Tmax / Vd / clearance / half-life: human, iv
locally advanced HNSCC = assay: Response evaluation; format: in vivo, human
Procedure, shortened: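 Test compound was infused IV over 1 h, Mon/Wed/Fri, for one week before radiation and then through weeks 1–7. Cisplatin 100 mg/m2 was given on days 2, 23 and 44 (adjustable to 40 mg/m2/week), never on the same day. IMRT delivered 70 Gy in 2 Gy daily fractions to gross disease and 56 Gy in 1.6 Gy fractions to the elective neck. Response was scored by RECIST 1.1 plus site-investigator overall assessment from imaging, PET/CT 12 weeks post-therapy, examination and histology.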

EGFR = assay: IHC of phosphorylated EGFR in paired tumor biopsies; format: in vivo, human; conditions: 2 pairs, 275 mg/m^2
Procedure, shortened: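 Post-dose tumour biopsies were taken 60±30 min after the end of a 1-h IV infusion of test compound on day −5 or −3, and paired with pre-treatment archival tumour. Staining was done on 5-μm paraffin sections. Antigen retrieval used 10mM Tris, 1mM EDTA, 0.05% Tween 20, pH 9.0, at 95°C for 10 min then 90°C for 5 min. Primary antibody was anti-pEGFR Y1068.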

[3] = monotherapy; cited from earlier work
[4] = tested on: HPV-negative head and neck cancer cell lines; conditions: cited from earlier work
Akt = conditions: compared with erlotinib or SAHA alone; cited from earlier work

C#Cc1cccc(Nc2ncnc3cc(OC)c(OCCCCCCC(=O)NO)cc23)c1 [CUDC-101, 7-(4-(3-ethylnylphenylamino)-7-methoxyquinazolin-6-yloxy)-N-hydroxyheptanamide]
Single adverse event (discontinuation) at dose level 1 ([1]; human, in vivo, 1 week): grade 2 joint pain and myalgia | Patients who experienced a serious adverse event (SAE) ([1]; human, in vivo, 8 weeks): 7 | Patients who experienced at least one AE ([1]; in vivo): All patients | Patients with an SAE considered related to any agent ([1]; in vivo): Five | Dose dependent increase in exposure or peak concentration ([2]; 225 vs 275 mg/m^2): no clear dose dependent increase | Accumulation with this dosing regimen ([2]; IV 3 times per week, days −7 to 43): low probability of accumulation | AUC(0-t) ([2]; plasma, 225 mg/m2): 9920 ng·h/mL | Cmax ([2]; plasma, 225 mg/m2): 13100 ng/mL | Tmax ([2]; plasma, 225 mg/m2): 0.542 h | Vd ([2]; plasma, 225 mg/m2): 26.6 L | clearance ([2]; plasma, 225 mg/m2): 938 mL/min | half-life ([2]; plasma, 225 mg/m2): 2.83 h | AUC(0-t) ([2]; plasma, 225 mg/m^2): 7110 ng·h/mL | Cmax ([2]; plasma, 225 mg/m^2): 8890 ng/mL | Tmax ([2]; plasma, 225 mg/m^2): 1.25 h | Vd ([2]; plasma, 225 mg/m^2): 54.4 L | clearance ([2]; plasma, 225 mg/m^2): 895 mL/min | half-life ([2]; plasma, 225 mg/m^2): 3.91 h | AUC(0-t) ([2]; plasma, 275 mg/m2): 8000 ng·h/mL | Cmax ([2]; plasma, 275 mg/m2): 7890 ng/mL | Tmax ([2]; plasma, 275 mg/m2): 0.5 h | Vd ([2]; plasma, 275 mg/m2): 42.3 L | clearance ([2]; plasma, 275 mg/m2): 1060 mL/min | half-life ([2]; plasma, 275 mg/m2): 2.88 h | AUC(0-t) ([2]; plasma, 275 mg/m^2): 7770 ng·h/mL | Cmax ([2]; plasma, 275 mg/m^2): 7820 ng/mL | Tmax ([2]; plasma, 275 mg/m^2): 0.742 h | Vd ([2]; plasma, 275 mg/m^2): 76 L | clearance ([2]; plasma, 275 mg/m^2): 1020 mL/min | half-life ([2]; plasma, 275 mg/m^2): 6.41 h | Peak concentrations and exposure between days −7 and 43 ([2]; plasma, IV 3 times per week): similar | Exposure to the parent compound compared to its metabolite ([2]; plasma, all subjects): greater in all subjects | Post-treatment clinical assessment: stable, patients (%) (locally advanced HNSCC; 11 patients, combination with cisplatin and radiation): 4 (37%) | Patients progression free (locally advanced HNSCC; median of 1.47 (0.68 – 2.3) years of follow-up): 90% | Phosphorylation of EGFR (Y1068 and Y1173) in tumor biopsies (EGFR): trend of EGFR inhibition | MTD as a single agent [3]: 275 mg/m^2 | Activity in HPV-negative head and neck cancer cell lines [4]: has activity | Phosphorylation of Akt (Akt): reduced phosphorylation of Akt

N.N.[Cl][Pt][Cl] [Cisplatin, reference compound]
SAE: Failure to thrive ([1]; Dose Level 1, 225 mg/m^2 CUDC-101, agent Cisplatin/Radiation): 1 (25%)
